Activity calls are given as the source filed them. The calls are words filed in the database; no cut-off is given here.
How the values were obtained:
[1] = test system: Hepatitis B virus; assay: Antiviral activity against HBV genotype D in hydrodynamic injection-based C57BL/6 mouse model of HBV infection assessed as inhibition of HBV replication at 50 mg/kg, po dosed once daily for 7 days by real-time PCR analysis; type: functional, organism-based
[2] = test system: Hepatitis B virus; assay: Antiviral activity against HBV genotype D in hydrodynamic injection-based C57BL/6 mouse model of HBV infection assessed as inhibition of serum HBV DNA level at 50 mg/kg, po dosed twice daily for 7 days by real-time PCR analysis; type: functional, organism-based
[3] = test system: Hepatitis B virus; assay: Antiviral activity against HBV genotype D in hydrodynamic injection-based C57BL/6 mouse model of HBV infection assessed as inhibition of liver HBV DNA level at 50 mg/kg, po dosed twice daily for 7 days by real-time PCR analysis; type: functional, organism-based
[4] = test system: Hepatitis B virus; assay: Antiviral activity against HBV genotype D in hydrodynamic injection-based C57BL/6 mouse model of HBV infection assessed as inhibition of serum HBV DNA level at 100 mg/kg, po dosed twice daily for 7 days by real-time PCR analysis; type: functional, organism-based
[5] = test system: Hepatitis B virus; assay: Antiviral activity against HBV genotype D in hydrodynamic injection-based C57BL/6 mouse model of HBV infection assessed as inhibition of liver HBV DNA level at 100 mg/kg, po dosed twice daily for 7 days by real-time PCR analysis; type: functional, organism-based
[6] = test system: Hepatitis B virus; assay: Antiviral activity against HBV genotype D in hydrodynamic injection-based C57BL/6 mouse model of HBV infection assessed as inhibition of serum HBV DNA level at 200 mg/kg, po dosed twice daily for 7 days by real-time PCR analysis; type: functional, organism-based
[7] = test system: Hepatitis B virus; assay: Antiviral activity against HBV genotype D in hydrodynamic injection-based C57BL/6 mouse model of HBV infection assessed as inhibition of liver HBV DNA level at 200 mg/kg, po dosed twice daily for 7 days by real-time PCR analysis; type: functional, organism-based
[8] = Solubility in water at 1 mg at 25 degC by HPLC analysis; type: physicochemical
In short: (§1)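 Solubility determined in water or 0.067 M phosphate buffer at pH 5.8, 6.8 and 7.4. Values are reported in mg/mL; ND means below the detection limit.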

[9] = Solubility in pH 5.8 phosphate buffer at 1 mg at 25 degC by HPLC analysis; type: physicochemical; in short: as §1
[10] = Solubility in pH 6.8 phosphate buffer at 1 mg at 25 degC by HPLC analysis; type: physicochemical; conditions: phosphate buffer, read-out: solubility; in short: as §1
[11] = Solubility in pH 7.4 phosphate buffer at 1 mg at 25 degC by HPLC analysis; type: physicochemical; in short: as §1
[12] = AUC in C57BL/6 mouse plasma at 100 mg/kg, po measured from 5 mins to 24 hrs by HPLC analysis; type: ADME, organism-based; design: time upper 24 hr, dose 100 mg/kg, time lower 0.083 hr, route oral
In short: (§2)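 Male C57BL/6 mice, n=3. Dosing 20 mg/kg i.v. or 100 mg/kg p.o. of parent; prodrug p.o. at 100 or 200 mg/kg. The parent compound was measured in blood/plasma and in liver from 5 min onward. Readouts were Cmax, Tmax, t1/2, CL, AUC and oral bioavailability.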

[13] = AUC in C57BL/6 mouse plasma at 200 mg/kg, po measured from 5 mins to 24 hrs by HPLC analysis; type: ADME, organism-based; design: time 0.083-24 hr, dose 200 mg/kg, route oral; in short: as §2
[14] = AUC in C57BL/6 mouse liver at 100 mg/kg, po measured from 5 mins to 24 hrs by HPLC analysis; type: ADME, organism-based; design: time 0.083-24 hr, dose 100 mg/kg, route oral; conditions: in vivo; in short: as §2
[15] = AUC in C57BL/6 mouse liver at 200 mg/kg, po measured from 5 mins to 24 hrs by HPLC analysis; type: ADME, organism-based; design: time upper 24 hr, dose 200 mg/kg, time lower 0.083 hr, route oral; conditions: in vivo; in short: as §2
[16] = Tmax in C57BL/6 mouse blood at 100 mg/kg, po measured from 5 mins to 24 hrs by HPLC analysis; type: ADME, organism-based
In short: (§3)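 Male C57BL/6 mice, single oral dose of prodrug at 100 or 200 mg/kg; blood and liver levels of the parent compound measured over time; N=3; Tmax taken from the concentration–time profiles.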

[17] = Tmax in C57BL/6 mouse blood at 200 mg/kg, po measured from 5 mins to 24 hrs by HPLC analysis; type: ADME, organism-based; in short: as §3
[18] = Cmax in C57BL/6 mouse blood at 100 mg/kg, po measured from 5 mins to 24 hrs by HPLC analysis; type: ADME, organism-based; design: dose 100 mg/kg, route oral; in short: as §2
[19] = Cmax in C57BL/6 mouse blood at 200 mg/kg, po measured from 5 mins to 24 hrs by HPLC analysis; type: ADME, organism-based; design: dose 200 mg/kg, route oral; in short: as §2
[20] = Tmax in C57BL/6 mouse liver at 100 mg/kg, po measured from 5 mins to 24 hrs by HPLC analysis; type: ADME, organism-based; in short: as §3
[21] = Tmax in C57BL/6 mouse liver at 200 mg/kg, po measured from 5 mins to 24 hrs by HPLC analysis; type: ADME, organism-based; in short: as §3
[22] = Cmax in C57BL/6 mouse liver at 100 mg/kg, po measured from 5 mins to 24 hrs by HPLC analysis; type: ADME, organism-based; design: dose 100 mg/kg, route oral; conditions: in vivo; in short: as §2
[23] = Cmax in C57BL/6 mouse liver at 200 mg/kg, po measured from 5 mins to 24 hrs by HPLC analysis; type: ADME, organism-based; design: dose 200 mg/kg, route oral; conditions: in vivo; in short: as §2
[24] = Oral bioavailability in C57BL/6 mouse liver at 100 mg/kg measured from 5 mins to 24 hrs by HPLC analysis; type: ADME, organism-based; in short: as §2
[25] = Oral bioavailability in C57BL/6 mouse liver at 200 mg/kg measured from 5 mins to 24 hrs by HPLC analysis; type: ADME, organism-based; in short: as §2
[26] = Drug level in C57BL/6 mouse liver at 100 mg/kg, po measured after 5 mins by HPLC analysis; type: ADME, organism-based; conditions: in vivo
[27] = Half life in mouse plasma by HPLC analysis; conditions: in vitro
[28] = test system: Hepatitis B virus; assay: Antiviral activity against HBV infected in human HepG2.2.15 cells; type: functional, organism-based; conditions: HepG2 2.2.15
[29] = test system: Hepatitis B virus; assay: Antiviral activity against HBV infected in […] cells; type: functional, organism-based
[30] = test system: Hepatitis B virus; assay: Antiviral activity against HBV infected in human HepAD38 cells assessed as reduction in viral DNA levels incubated for 6 days by PCR analysis; type: functional, organism-based; conditions: HePAD38, 144 h
[31] = Selectivity index, ratio of CC50 for cytotoxicity in human HepAD38 cells assessed as induction of cell killing to EC50 for antiviral activity against HBV infected in human HepAD38 cells assessed as reduction in viral DNA levels incubated for 6 days by PCR analysis; type: toxicity, cell-based; conditions: read-out: Ratio CC50/EC50
[32] = test system: Hepatitis B virus; assay: Antiviral activity against HBV infected in human HepG2.A64 cells containing reverse transcriptase L180M/T184L/M204V mutant assessed as reduction in viral replication incubated for 6 days by PCR analysis; type: functional, organism-based; conditions: HepG2.A64, 144 h
In short: (§4)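 Wild-type HBV replication measured in HepAD38 and HepG2.2.15 cells, lamivudine/entecavir-resistant HBV in HepG2.A64 cells (rtL180M+rtT184L+rtM204V) and multidrug-resistant HBV in HepG2.1403F cells (rtL180M+rtM204V+rtS202G+rtN236T). Read-out is reduction of HBV DNA. EC50 is reported as mean ± SD.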

[33] = test system: Hepatitis B virus; assay: Antiviral activity against multidrug-resistant HBV infected in human HepG2.1403F cells assessed as reduction in viral replication incubated for 6 days by PCR analysis; type: functional, organism-based; conditions: 144 h; in short: as §4
[34] = test system: Hepatitis B virus; assay: Antiviral activity against HBV infected in human HepG2.2.15 cells assessed as reduction in viral DNA levels incubated for 6 days by PCR analysis; type: functional, organism-based; conditions: HepG2 2.2.15, 144 h
[35] = Cytotoxicity in human HepG2 cells assessed as induction of cell killing; type: cell-based
[36] = test system: Hepatitis B virus; assay: Antiviral activity against HBV genotype D in hydrodynamic injection-based C57BL/6 mouse model of HBV infection assessed as inhibition of HBV replication at 100 mg/kg, po dosed once daily for 7 days by real-time PCR analysis; type: functional, organism-based
[37] = Cytotoxicity in human HepG2 cells assessed as induction of cell killing

Q: Which Activity [1] does the source give for `Cc1cc(Nc2nn(C3CC3)c3cnc(S(=O)(=O)N4CCC(OC(=O)CN(C)C)CC4)cc23)ccc1F` here?
A: inactive

Q: What about the Activity [2] of the same molecule?
A: Active

Q: And the Activity [3]?
A: Active

Q: And the Activity [4]?
A: Active

Q: And the Activity [5]?
A: Active

Q: What about the Activity [6] of the same molecule?
A: Active

Q: What about the Activity [7] of the same molecule?
A: Active

Q: With `Cc1cc(Nc2nn(C3CC3)c3cnc(S(=O)(=O)N4CCC(OC(=O)CN(C)C)CC4)cc23)ccc1F.O=C(O)CC(O)(CC(=O)O)C(=O)O` as the molecule, how does the solubility [8] read?
A: 8130 µg/mL

Q: And the solubility [9]?
A: 7600 µg/mL

Q: And the solubility [10]?
A: 6650 µg/mL

Q: What about the solubility [11] of the same molecule?
A: 31 µg/mL

Q: What about the AUC [12] of the same molecule?
A: 7010 ng·h/mL

Q: And the AUC [13]?
A: 21100 ng·h/mL

Q: And the AUC [14]?
A: 306 nmol·h/g

Q: What about the AUC [15] of the same molecule?
A: 482 nmol·h/g

Q: What about the Tmax [16] of the same molecule?
A: 1 h

Q: What about the Tmax [17] of the same molecule?
A: 1 h

Q: And the Cmax [18]?
A: 3.73 µM

Q: What about the Cmax [19] of the same molecule?
A: 8.84 µM

Q: What about the Tmax [20] of the same molecule?
A: 2 h

Q: And the Tmax [21]?
A: 4 h

Q: What about the Cmax [22] of the same molecule?
A: 40 nmol/g

Q: What about the Cmax [23] of the same molecule?
A: 59 nmol/g

Q: What about the bioavailability [24] of the same molecule?
A: 87.6%

Q: And the bioavailability [25]?
A: 132%

Q: And the Drug uptake [26]?
A: > 10 nmol/g

Q: And the half-life [27]?
A: 0.783 h

Q: With `COC(=O)C1=C(C)NC(c2ncc(F)cc2F)=N[C@H]1c1ccc(F)cc1Cl` as the molecule, how does the EC50 [28] read?
A: 53 nM

Q: For `CCC(C)NS(=O)(=O)c1ccc(F)c(C(=O)Nc2ccc(F)c(F)c2)c1` (configuration not stated), which EC50 [29] is on record?
A: 300 nM

Q: What does the source list for `CC[C@@H](C)NS(=O)(=O)c1ccc(F)c(C(=O)Nc2ccc(F)c(F)c2)c1`?
A: EC50 [30]: 310 nM; selectivity ratio at 144 h [31]: 129; EC50 [32]: 48 nM; EC50 [33]: 74 nM; EC50 [34]: 280 nM; CC50 [35]: 39800 nM; Activity [36]: inactive; CC50 [37]: 39800 nM
